An excerpt weighted towards active compounds, which were near 1.6% of everything screened.
TDP2 absorb = TDP2 (human) inhibition, absorbance primary screen; O95551; 370,000 tested, 0.34% active; recombinant TDP2, T5PNP hydrolysis, p-nitrophenol absorbance 415 nm; inhibition, % at 12.8 µM;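 active means inhibition above the mean of all tested compounds plus 3 SD, set per campaign, cut at about 25% in these data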;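 further: 0% = DMSO with enzyme and 100% = buffer with substrate but no TDP2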
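Assay system: Recombinant human TDP2 | Quantity: 120 nM TDP2 per well | Incubation: 2 h at 37 °C | Signal: Epi absorbance | Evaluation: Percent inhibition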
UHRF1 MBD2 ctr = blocks human UHRF1 binding to methylated DNA. AID 687016. inhibition, % at 4.4 µM. UHRF1 binding to methylated oligo, TR-FRET. Q96T88. 370,000 tested, 0.75% active; in the data active means inhibition above about 21%;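 further: UHRF1 SRA domain binding a hemimethylated CpG hairpin DNA probe; 0% = median of test compound wells and 100% = reference inhibitor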
LEDGF integ inh = blocks HIV-1 LEDGF/p75-dependent DNA integration | TR-FRET IN-LEDGF/p75 DNA integration, Eu/Cy5 | inhibition, % at 3.7 µM | 370,000 tested, 0.64% active;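 active means inhibition above the screen-wide mean plus 3 SD, cut at about 13% in these data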;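 further: signal is the Cy5 over europium emission ratio at 671 and 618 nm; 0% = plate median of compound wells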
MBD2 DNA inh = MBD2-methylated oligo binding inhibition. Q9UBB5. TR-FRET, MBD2 binding to methylated oligonucleotide. inhibition, % at 4.4 µM. 370,000 tested, 0.31% active. AID 686964; in the data active means inhibition above about 13%
Target sequence (Q9UBB5 whole entry, looked up): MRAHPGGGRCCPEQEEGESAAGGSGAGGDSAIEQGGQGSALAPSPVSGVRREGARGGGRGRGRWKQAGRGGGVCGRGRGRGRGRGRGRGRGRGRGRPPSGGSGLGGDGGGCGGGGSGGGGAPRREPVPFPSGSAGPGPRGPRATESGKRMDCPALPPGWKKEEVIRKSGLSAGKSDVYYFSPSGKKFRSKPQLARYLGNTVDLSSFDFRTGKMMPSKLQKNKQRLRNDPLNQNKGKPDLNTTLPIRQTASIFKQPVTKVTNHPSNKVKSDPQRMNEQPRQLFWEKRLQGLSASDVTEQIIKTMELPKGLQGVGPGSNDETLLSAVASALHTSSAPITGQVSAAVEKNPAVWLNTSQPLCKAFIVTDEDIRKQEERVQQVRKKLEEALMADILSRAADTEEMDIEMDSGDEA
IN multimer up = counter-screen for LEDGF/p75 integration inhibitors: HIV-1 integrase multimerization activators | shares compounds with LEDGF integ inh | TR-FRET HIV-1 integrase multimerization, biochemical | activation, % at 7.7 µM | 2,000 tested, 17% active | AID 1053131; in the data active means activation above about 8.9%
TRFRET interf = TR-FRET optical interference, LEDGF/p75 integration counter-screen | AID 1053135 | 2,000 tested, under 10 active | inhibition, % at 7.7 µM | shares compounds with LEDGF integ inh | TR-FRET optical interference counterscreen, HIV-1 IN multimerization;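 active means inhibition above the mean over all tested compounds plus 3 SD, which no compound reached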;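 further: 0% = integrase with antibodies and DMSO and 100% = antibodies without integrase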
IN-LEDGF confirm = LEDGF/p75-dependent HIV-1 integration inhibition, confirmation; TR-FRET LEDGF/p75-dependent HIV-1 integration, biochemical; 2,000 tested, 36% active; AID 1053136; inhibition, % at 3.7 µM; shares compounds with LEDGF integ inh; in the data active means inhibition above about 14%
* hit, by the source's call; nt = no result given.

SMILES	TDP2 absorb	UHRF1 MBD2 ctr	LEDGF integ inh	MBD2 DNA inh	IN multimer up	TRFRET interf	IN-LEDGF confirm
CN1CCN(c2ncnc3c2ncn3[C@H]2CN(Cc3ccc(Cl)cc3)C[C@@H](CO)O2)CC1	-1	0	14*	0	1	-3	-10
C=CCn1c(Cc2cccs2)nnc1SCC(=O)Nc1ccc2c(c1)OCO2	1	2	-3	2	nt	nt	nt
C=CCN(C)C(C#Cc1ccccc1)Cc1ccccc1 (stereo not drawn)	-11	0	2	-2	nt	nt	nt
CN(Cc1ccccc1)C(=O)c1nc[nH]c1C(=O)N(C)Cc1ccccc1	3	1	17*	2	0	-2	7
COc1ccc(S(=O)(=O)Nc2ccc(F)c(F)c2)cc1Cl	-3	-2	35*	0	2	-6	-6
CC(=O)CC[C@H]1CC[C@]2(CCCN(S(C)(=O)=O)C2)O1	5	0	-1	9	nt	nt	nt
c1cc2c(cc1CNc1ccc(N3CCOCC3)cc1)OCO2	16	-3	16*	0	5	-24	-16
Cc1ccc(NC(=S)NCC2CCCO2)cc1C (stereo not drawn)	12	0	2	0	nt	nt	nt
O=C(Cn1cnc2ccccc2c1=O)N1CCN(C(=O)C2CCCO2)CC1 (stereo not drawn)	3	2	-3	1	nt	nt	nt
CCCCOCCCNC(=O)C[C@H]1C[C@@]2(C(=O)OC)C(=C[C@H](C(C)(C)C)O[C@@H]2C)N(CCC2=CCCCC2)C1=O	0	1	0	1	nt	nt	nt
COc1cccc(-c2nn(-c3ccccc3)cc2CO)c1	2	-2	1	-6	nt	nt	nt
CC(C)[C@H](NS(=O)(=O)c1ccc2c(c1)OCCO2)C(=O)OCC(=O)Nc1cccc(Cl)c1Cl	-6	-3	18*	-6	1	-4	-1
NC(=O)/C(=C\c1ccco1)NC(=O)c1ccco1	-8	-1	14*	-8	2	-10	3
Cc1nn(-c2ccccc2)c2c1C(c1ccco1)C(C#N)=C(N)O2 (stereo not drawn)	9	-9	2	-3	nt	nt	nt
N#Cc1cc2c(=O)n3ccccc3nc2n(Cc2ccco2)c1=NC(=O)c1ccco1	6	22*	30*	4	0	2	5
O=C(Nc1ccc(F)cc1)NC1CCN(Cc2nnnn2Cc2ccco2)CC1	-8	19	14*	9	-1	4	-1
Cc1cccc(N=C2NC(=O)/C(=C/C=C/c3ccco3)S2)c1	-16	12	26*	2	5	-27	55*
CC1(c2nnc(Cc3ccccc3)o2)CC(c2cccnc2)=NO1 (stereo not drawn)	5	6	92*	-2	0	0	-1
COc1cc(/C=C2\CC/C(=C\c3cc(OC)c(OC)c(OC)c3)C2=O)cc(OC)c1OC	1	8	-1	4	nt	nt	nt
Nc1cccc(C(=O)OCC(=O)Nc2cccc3c2C(=O)c2ccccc2C3=O)c1	-7	-1	-1	2	nt	nt	nt
O/N=C1/CCc2cccc3cccc1c23	3	-3	3	0	nt	nt	nt
NC(=O)c1ccsc1NC(=O)c1ccc(S(=O)(=O)N2CCCCC2)cc1	-7	2	22*	4	-3	17	1
CC1(C)Oc2cc(N)c([N+](=O)[O-])cc2O1	5	23*	45*	-9	0	-1	-6
CC(=O)CC[C@@H]1CC[C@]2(CCCN(C(=O)C3CCCC3)C2)O1	-3	4	-2	6	nt	nt	nt
CC1CCN(C(=O)Nc2ccc3nsnc3c2)CC1	12	-7	-1	-5	nt	nt	nt
CC(=O)Nc1ccc(NC(=O)C2CC(=O)N=C(N)S2)cc1 (stereo not drawn)	5	-3	1	-2	nt	nt	nt
